{"data": "Results gathered from unrelated publications", "target": "Cyclin-dependent kinase 15 (CDK15, Homo sapiens, UniProt Q96Q40)", "note": "Lines come from different studies, so protocols differ."}
{"Compound": "CCN1CCN(Cc2ccc(C(=O)Nc3ccc(C)c(Oc4ccc5c(c4)CC(=O)N5)c3)cc2C(F)(F)F)CC1", "test": "binding, competition with immobilised ligand", "conditions": "1 µM", "remaining binding [%]": 100}
{"Compound": "CCS(=O)(=O)c1cc2cc(C[C@@](O)(CC(C)(C)c3ccc(F)cc3C(N)=O)C(F)(F)F)[nH]c2cn1", "test": "cell-free assay, competition with immobilised ligand", "conditions": "1 µM", "remaining binding [%]": 59}
{"Compound": "O=C(c1ccc(Nc2nccc(-c3cc4ccccc4s3)n2)cc1)N1CCC(N2CCCC2)CC1", "test": "binding, competition with immobilised ligand", "conditions": "1 µM", "remaining binding [%]": 100}
{"Compound": "Cn1nc(C(=O)NCc2ccc(C(=O)O)cc2)cc1-c1ccc2[nH]ccc2c1", "test": "cell-free assay, competition with immobilised ligand", "conditions": "0.1 µM", "remaining binding [%]": 95}
{"Compound": "c1cnn2ncc(-c3ccnc(N4CCC45COC5)n3)c2c1", "test": "binding", "conditions": "1 µM", "remaining binding [%]": 85}
{"Compound": "CNC(=O)[C@@H]1CC[C@@H](n2c(-c3ccc4cnccc4c3)nc3ccc(C(=O)NCc4cccc(C(N)=O)c4)cc32)C1", "test": "binding, competition with immobilised ligand", "conditions": "1 µM", "remaining binding [%]": 100}
{"Compound": "O=C(NCC1CCOCC1)c1n[nH]cc1NC(=O)c1c(F)cccc1F", "test": "binding, competition with immobilised ligand", "conditions": "1 µM", "remaining binding [%]": 82}
{"Compound": "FC(F)(F)Oc1cccc(-c2cnc3ccc(-c4ccncc4)nn23)c1", "test": "cell-free assay, competition with immobilised ligand", "conditions": "5 µM", "remaining binding [%]": 63}
{"Compound": "CN(C)CC#Cc1ccc(OCCCc2sc(N3CCc4cccc(C(=O)Nc5nc6ccccc6s5)c4C3)nc2C(=O)O)c(F)c1", "test": "cell-free assay, competition with immobilised ligand", "conditions": "1 µM", "remaining binding [%]": 100}
{"Compound": "COc1ncc2cc3ccccc3nc2c1C#N", "test": "cell-free assay, competition with immobilised ligand", "conditions": "5 µM", "remaining binding [%]": 99}
{"Compound": "CN(C)c1nccc(-c2cnn3ncccc23)n1", "test": "binding", "conditions": "1 µM", "remaining binding [%]": 100}
{"Compound": "C[C@@H](c1ccc(-n2cnc3c(N)ncnc32)cc1)N1CCc2nn(C)c(Cc3ccccc3)c2C1=O", "test": "binding, competition with immobilised ligand", "conditions": "0.1 µM", "remaining binding [%]": 86}
{"Compound": "Cc1cnn2ncc(-c3ccnc(N(C)C)n3)c2c1", "test": "binding", "conditions": "1 µM", "remaining binding [%]": 100}
{"Compound": "O=C(NCCCN1CCOCC1)c1ccc(Nc2ncc(Cl)c(-c3ccc(Cl)s3)n2)cc1", "test": "binding, competition with immobilised ligand", "conditions": "1 µM", "remaining binding [%]": 89}
{"Compound": "CN(C)c1ncc(F)c(-c2cnn3ncccc23)n1", "test": "binding", "conditions": "1 µM", "remaining binding [%]": 100}
{"Compound": "C[C@@H]1CN(c2cc(-c3nn(C)c4ccc(OC5(C)CC5)cc34)ncn2)C[C@H](C)O1", "test": "cell-free assay, competition with immobilised ligand", "conditions": "1 µM", "remaining binding [%]": 84}
{"Compound": "N[C@H]1CCN(c2nccc(-c3cnn4ncccc34)n2)C1", "test": "binding", "conditions": "1 µM", "remaining binding [%]": 100}
{"Compound": "CS(=O)(=O)c1cc(C2(NC(=O)c3cncc4c3cnn4-c3ccc(F)cc3)CC2)ccn1", "test": "cell-free assay, competition with immobilised ligand", "conditions": "1 µM", "remaining binding [%]": 100}
{"Compound": "C[C@H]1CCN(c2nccc(-c3cnn4ncccc34)n2)C1", "test": "binding", "conditions": "1 µM", "remaining binding [%]": 56}
{"Compound": "O=C(NCCCN1CCOCC1)c1ccc(Nc2nccc(-c3cc4ccccc4s3)n2)cc1", "test": "binding, competition with immobilised ligand", "conditions": "1 µM", "remaining binding [%]": 87}
{"Compound": "COc1ccnn2ncc(-c3ccnc(N(C)C)n3)c12", "test": "binding", "conditions": "1 µM", "remaining binding [%]": 41}
{"Compound": "COc1cccc(CNC(=O)c2nc3scc(COCc4ccc(C(=O)O)cc4)c3c(=O)[nH]2)c1", "test": "cell-free assay, competition with immobilised ligand", "conditions": "1 µM", "remaining binding [%]": 97.6}
